Laboratory results reported in ChEMBL document CHEMBL4414599, “Selective Phenylimidazole-Based Inhibitors of the Mycobacterium tuberculosis Proteasome” (J Med Chem, 2019).

Target: T1, Proteasome subunit beta type-8 (Homo sapiens, UniProt P28062)
T1 sequence (P28062 whole entry): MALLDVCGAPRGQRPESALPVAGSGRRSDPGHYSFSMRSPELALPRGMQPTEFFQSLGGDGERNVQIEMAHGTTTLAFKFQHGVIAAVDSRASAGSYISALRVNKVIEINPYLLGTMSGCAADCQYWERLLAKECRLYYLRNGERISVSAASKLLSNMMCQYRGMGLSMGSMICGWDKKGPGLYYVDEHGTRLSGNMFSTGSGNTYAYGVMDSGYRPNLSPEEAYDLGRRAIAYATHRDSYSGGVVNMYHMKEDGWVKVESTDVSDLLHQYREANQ
Assay: Inhibition of human 20S proteasome subunit beta-5i using Ac-ANW-AMC as substrate and measured every 30 secs for 30 mins by microtiter plate assay
Conditions: not given
Summary of the method: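 Human immunoproteasome (i-20S) run in HEPES pH 7.5 buffer with EDTA and BSA, substrate Ac-ANW-AMC at 15 µM, 25 °C. Inhibitor given as a three-fold dilution series, DMSO under 0.5% final. Fluorescence 340/460 nm followed every 30 s for 30 min. IC50 fitted from rates against log inhibitor concentration; triplicate, at least three independent experiments.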

Row | SMILES | IC50
1 | Cc1cc(C(=O)N[C@@H](CC(=O)N2CCCC[C@@H]2C)C(=O)N[C@@H](C)C(=O)NCc2ccc(F)cc2F)no1 | 0.026 µM
2 | COc1ccccc1CNC(=O)[C@H](C)NC(=O)[C@H](CC(=O)N1CCC[C@@H]1c1ccccc1)NC(=O)c1cc(C)on1 | > 100 µM
3 | Cc1cc(C(=O)N[C@@H](CC(=O)N2CCC[C@@H]2c2ccccc2)C(=O)N[C@@H](C)c2ncc(-c3ccc(F)cc3F)[nH]2)no1 | > 100 µM
4 | Cc1cc(C(=O)N[C@@H](CC(=O)N2CCC[C@@H]2c2ccccc2)C(=O)N[C@@H](C)c2ncc(-c3ccccc3)[nH]2)no1 | > 100 µM
5 | Cc1cc(C(=O)N[C@@H](CC(=O)N2CCC[C@@H]2c2ccccc2)C(=O)N[C@@H](C)C(=O)NCc2ccc(F)cc2F)no1 | 7.89 µM
6 | Cc1cc(C(=O)N[C@@H](CC(=O)N2CCC[C@@H]2c2ccccc2)C(=O)N[C@@H](C)c2ncc(-c3ccccc3F)[nH]2)no1 | > 100 µM
7 | Cc1cc(C(=O)N[C@@H](CC(=O)N2CCC[C@@H]2c2ccccc2)C(=O)N[C@@H](C)C(=O)NCc2c(F)cccc2F)no1 | 20.1 µM

Same assay, conditions: human, 0.5 h

Row | SMILES | inhibition (INH)
8 | Cc1cc(C(=O)N[C@@H](CC(=O)N2CCCC[C@@H]2C)C(=O)N[C@@H](C)C(=O)NCc2ccc(F)cc2F)no1 | Dose-dependent effect
9 | COc1ccccc1CNC(=O)[C@H](C)NC(=O)[C@H](CC(=O)N1CCC[C@@H]1c1ccccc1)NC(=O)c1cc(C)on1 | Dose-dependent effect
10 | Cc1cc(C(=O)N[C@@H](CC(=O)N2CCC[C@@H]2c2ccccc2)C(=O)N[C@@H](C)C(=O)NCc2ccc(F)cc2F)no1 | Dose-dependent effect
11 | Cc1cc(C(=O)N[C@@H](CC(=O)N2CCC[C@@H]2c2ccccc2)C(=O)N[C@@H](C)C(=O)NCc2c(F)cccc2F)no1 | Dose-dependent effect

Target: T2, Proteasome Macropain subunit MB1 (Homo sapiens, UniProt P28074)
T2 sequence (P28074 whole entry): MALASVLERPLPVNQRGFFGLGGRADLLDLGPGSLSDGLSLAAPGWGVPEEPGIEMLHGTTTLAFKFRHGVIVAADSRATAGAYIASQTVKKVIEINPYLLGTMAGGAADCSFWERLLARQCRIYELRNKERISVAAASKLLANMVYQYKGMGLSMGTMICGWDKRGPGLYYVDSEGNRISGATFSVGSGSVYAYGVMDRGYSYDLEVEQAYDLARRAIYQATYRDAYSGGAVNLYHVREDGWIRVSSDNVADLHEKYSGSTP
Assay: Inhibition of human 20S proteasome beta-5c subunit using Suc-LLVY-AMC as substrate and measured every 30 secs for 30 mins by microtiter plate assay
Conditions: not given
Summary of the method: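 Human constitutive 20S, purchased, 0.8 nM in the enzyme solution. Buffer: 20 mM HEPES pH 7.5, 0.5 mM EDTA, 0.1 mg/mL BSA, 0.02% SDS. Suc-LLVY-AMC at 25 µM final, 25 °C, three-fold inhibitor dilutions. Fluorescence 340/460 nm read every 30 s for 30 min. IC50 from a log-concentration rate fit against negative and positive controls; triplicate, at least three independent experiments.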

Row | SMILES | IC50
12 | Cc1cc(C(=O)N[C@@H](CC(=O)N2CCCC[C@@H]2C)C(=O)N[C@@H](C)C(=O)NCc2ccc(F)cc2F)no1 | 1.41 µM
13 | COc1ccccc1CNC(=O)[C@H](C)NC(=O)[C@H](CC(=O)N1CCC[C@@H]1c1ccccc1)NC(=O)c1cc(C)on1 | > 100 µM
14 | Cc1cc(C(=O)N[C@@H](CC(=O)N2CCC[C@@H]2c2ccccc2)C(=O)N[C@@H](C)c2ncc(-c3ccc(F)cc3F)[nH]2)no1 | > 100 µM
15 | Cc1cc(C(=O)N[C@@H](CC(=O)N2CCC[C@@H]2c2ccccc2)C(=O)N[C@@H](C)c2ncc(-c3ccccc3)[nH]2)no1 | > 100 µM
16 | Cc1cc(C(=O)N[C@@H](CC(=O)N2CCC[C@@H]2c2ccccc2)C(=O)N[C@@H](C)C(=O)NCc2ccc(F)cc2F)no1 | > 100 µM
17 | Cc1cc(C(=O)N[C@@H](CC(=O)N2CCC[C@@H]2c2ccccc2)C(=O)N[C@@H](C)c2ncc(-c3ccccc3F)[nH]2)no1 | > 100 µM
18 | Cc1cc(C(=O)N[C@@H](CC(=O)N2CCC[C@@H]2c2ccccc2)C(=O)N[C@@H](C)C(=O)NCc2c(F)cccc2F)no1 | > 100 µM

Same assay, conditions: human, 0.5 h

Row | SMILES | inhibition (INH)
19 | Cc1cc(C(=O)N[C@@H](CC(=O)N2CCCC[C@@H]2C)C(=O)N[C@@H](C)C(=O)NCc2ccc(F)cc2F)no1 | Dose-dependent effect
20 | COc1ccccc1CNC(=O)[C@H](C)NC(=O)[C@H](CC(=O)N1CCC[C@@H]1c1ccccc1)NC(=O)c1cc(C)on1 | Dose-dependent effect
21 | Cc1cc(C(=O)N[C@@H](CC(=O)N2CCC[C@@H]2c2ccccc2)C(=O)N[C@@H](C)C(=O)NCc2ccc(F)cc2F)no1 | Dose-dependent effect
22 | Cc1cc(C(=O)N[C@@H](CC(=O)N2CCC[C@@H]2c2ccccc2)C(=O)N[C@@H](C)C(=O)NCc2c(F)cccc2F)no1 | Dose-dependent effect

Tested on: not listed separately
Assay: Solubility of the compound
Format: physicochemical
Conditions: not given

Row | SMILES | solubility
23 | Cc1cc(C(=O)N[C@@H](CC(=O)N2CCCC[C@@H]2C)C(=O)N[C@@H](C)C(=O)NCc2ccc(F)cc2F)no1 | Soluble
